# NR2E3 ag-1: human photoreceptor-specific nuclear receptor agonism | hit rate 0.35% among 360,000 | CHO-S Gal4-NCOR/VP16-NR2E3 two-hybrid, luciferase | Q9Y5X4 | inhibition of corepressor binding, % at 3.98 µM;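 active means inhibition above the mean of all tested compounds plus 3 SD, cut at about 70% in these data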;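 further: 0% = DMSO with NR2E3 transfected cells and 100% = cells lacking NR2E3 construct; higher means lower luciferase signal from less NR2E3 corepressor binding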
# Target sequence (Q9Y5X4 whole entry, looked up, the tested form may be a part): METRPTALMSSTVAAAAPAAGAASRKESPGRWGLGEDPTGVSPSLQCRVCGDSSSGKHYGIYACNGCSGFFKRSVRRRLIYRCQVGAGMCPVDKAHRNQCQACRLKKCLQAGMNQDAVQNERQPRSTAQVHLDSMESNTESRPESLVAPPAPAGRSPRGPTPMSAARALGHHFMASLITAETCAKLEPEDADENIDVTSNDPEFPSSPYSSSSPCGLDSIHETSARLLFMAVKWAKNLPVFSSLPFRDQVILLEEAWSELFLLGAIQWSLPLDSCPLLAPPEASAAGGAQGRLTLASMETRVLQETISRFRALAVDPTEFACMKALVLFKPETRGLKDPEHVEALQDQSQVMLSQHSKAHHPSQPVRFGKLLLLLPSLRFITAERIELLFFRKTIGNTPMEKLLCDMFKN
# NR1D1 modulator: modulates human Rev-erb alpha binding to DNA | activity, % at 10 µM | Rev-erbα–FITC-DNA binding, fluorescence polarization, 90 min | P20393 | hit rate 0.79% among 370,000 | AID 1259318;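 active means activity above about 14%, limit read from the data; passing the limit was not always enough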;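 further: 0% = DMSO wells with 35 nM protein and 100% = DMSO wells with 750 nM protein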
# PG9 Ab binder: PG9 antibody binding by small molecule; TR-FRET gp120-PG9 antibody binding; inhibition, % at 6.7 µM; hit rate 0.43% among 360,000; AID 624416; in the data active means inhibition above about 8.5%
# NR2E3 ag-2: agonists of human nuclear receptor NR2E3 | hit rate 0.12% among 320,000 | GST-NR2E3/biotin-RetCOR TR-FRET, 1536-well | inhibition of corepressor binding, % at 4.78 µM;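 active means percent inhibition above the cutoff of mean plus 3 SD of all tested compounds, set per screening campaign, cut at about 20% in these data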;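 further: 0% = DMSO wells and 100% = biotin wells as full block of FRET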
#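 Test system: GST-NR2E3 and biotin-RetCOR proteins | Quantity: 1.35 nM GST-tagged NR2E3 final | Medium: Tris pH 7.5 | Also added: 7 nM biotin-RetCOR | Dosing: Compound at 4.8 µM, single dose | Timing: 5 h at 4 °C | Detection: Time-resolved FRET | Read-out basis: Percent inhibition | Benchmarks: Biotin wells as high control, 0.6% DMSO wells as low control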
# NR2E3 ag confirm: confirmation of human NR2E3 nuclear receptor agonists | shares compounds with NR2E3 ag-2 | cell-free NR2E3 corepressor release, TR-FRET, 5 h | activation (reported as inhibition), % at 3.98 µM | hit rate 39% among 360 | AID 2379; in the data active means activation above about 20%
# PPARg-NCOR2 ag: PPARg-NCOR2 interaction agonism, NR2E3 counter-screen; shares compounds with NR2E3 ag-2; TR-FRET PPARg-NCOR2 coregulator interaction, biochemical; inhibition, % at 3.98 µM; hit rate 45% among 360; in the data active means inhibition above about 20%;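 further: 0% = DMSO vehicle and 100% = wells without protein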
# PG9 binder conf: confirmation of small molecules binding HIV-1 gp120 antibody PG9; inhibition, % at 6.7 µM; shares compounds with PG9 Ab binder; hit rate 90% among 1,500; TR-FRET PG9 antibody binding, biochemical; in the data active means inhibition above about 9%
# PGV04 Ab binding: counter-screen for PG9 binders: binding control antibody PGV04; shares compounds with PG9 Ab binder; TR-FRET PGV04 antibody-gp120 binding, biochemical; inhibition, % at 6.7 µM; hit rate 95% among 1,500; in the data active means inhibition above about 9.5%
# * marks the source's active call; other numbers are inactive results; . = no result given. This is a sample that favours compounds with a hit; in the whole collection about 1.5% have one here.
SMILES,NR2E3 ag-1,NR1D1 modulator,PG9 Ab binder,NR2E3 ag-2,NR2E3 ag confirm,PPARg-NCOR2 ag,PG9 binder conf,PGV04 Ab binding
CC1(C(=O)NS(=O)(=O)c2cccc(Cl)c2)CCN1C(=O)CC1CC1 (stereo not given),4,-3,0,.,.,.,.,.
COc1ccccc1NC(=O)c1oc2ccccc2c1NC(=O)C1CC1,-43,5,-2,0,.,.,.,.
CCN(CC)CCCN1C(=O)C(O)=C(C(=O)c2cc3ccccc3o2)C1c1ccccn1 (stereo not given),-7,-7,25*,22*,24*,24*,55*,72*
CSc1nc(-c2ccccc2)c(C#N)c(=O)[nH]1,-29,1,15*,22*,22*,25*,22*,35*
c1ccc(-c2nc(-n3nc4ccccc4n3)nc3ccccc23)cc1,5,2,0,1,.,.,.,.
CC(COc1ccc(C#N)c(F)c1)CN1CCC(C(O)(c2ccccc2)c2ccccc2)CC1 (stereo not given),.,7,.,.,.,.,.,.
COC(=O)c1cc2ccsc2n1CC(=O)Nc1cc(C)cc(C)c1,-11,16,33*,36*,19,20*,38*,48*
CCC(Sc1nc(-c2ccccc2)c(C#N)c(=O)[nH]1)C(=O)Nc1cc(C)on1 (stereo not given),-12,-1,28*,27*,20*,42*,36*,45*
c1ccc2c(c1)-c1cccc3c1c-2cc1ccccc13,.,.,.,25*,-7,-4,.,.
CSc1nc(N)nc(SCC(=O)c2ccc(C)cc2)c1C#N,-21,17,23*,47*,8,10,27*,35*
O=C(O)c1cc(-c2cccnc2)nc2ccc(Br)cc12,0,-5,44*,56*,58*,57*,56*,69*
Cc1ccc2oc(=O)c3cnn(CC(=O)NCCN(C)C)c3c2c1,-58,7,-2,4,.,.,.,.
O=C(C1=C(O)C(=O)N(CC2CCCO2)C1c1ccccc1F)c1ccco1 (stereo not given),-16,-2,9.8*,36*,13,12,16*,20*
O=S1(=O)c2ccc(N3CCC[C@H]3CO)cc2O[C@H]2CCN1C2,.,-3,.,.,.,.,.,.
O=C(O[C@H]1CC[C@@]23CCCN2C(=O)CCC[C@H]3C1)N1CCOCC1,.,0,.,.,.,.,.,.
Cc1cc(N2CCC[C@@H]2C)nc2ccccc12,.,-3,.,.,.,.,.,.
COC(=O)c1cc(Br)c(=O)n(-c2nccs2)c1,4,6,28*,25*,22*,24*,37*,50*
Cc1ccc(C(=O)C2=C(O)C(=O)N(Cc3cccnc3)C2c2cccc(Oc3ccccc3)c2)o1 (stereo not given),.,-3,48*,52*,45*,41*,47*,54*
C=CCN1C(=O)[C@@H](CC(=O)NCCCCc2ccccc2)[C@]2(C(=O)OC)CCCCC=C12,.,3,.,.,.,.,.,.
CCOC(=O)CNC(=O)CSc1nnc(-c2ccc(C(C)(C)C)cc2)n1-c1ccc(Cl)cc1,.,4,.,.,.,.,.,.
COc1ccc(C(=O)C[n+]2ccc(N(C)C)cc2)cc1,-19,-2,-3,0,.,.,.,.
O=C(O)C1CCN(c2nc(-c3ccccc3)c3cc(Br)ccc3n2)CC1,-59,1,15*,21*,24*,25*,17*,36*
